# Tested on: not listed separately
# Assay: Cytotoxicity against human BCA1 cells after 3 days by SRB assay
# Assay type: functional
# Settings: BCA1, 72 h, read-out: ED50 (the source's name)
row,SMILES,EC50 [µg/mL]
1,COc1ccc2c(c1)C[C@H]1NCCc3cc4c(c-2c31)OCO4,3.4
2,COc1cc2c(cc1OC)-c1c3c(cc4c1[C@@H](C2)N(C)CC4)OCO3,2.2
3,CN1CCc2cc3c(c4c2[C@H]1Cc1cc(O)ccc1-4)OCO3,8.9

# Tested on: HT-1080
# Assay: Cytotoxicity against human HT1080 cells after 3 days by SRB assay
# Assay type: functional
# Settings: HT-1080, 72 h, read-out: ED50 (the source's name)
row,SMILES,EC50 [µg/mL]
1,COc1ccc2c(c1)C[C@H]1NCCc3cc4c(c-2c31)OCO4,2.2
2,COc1cc2c(cc1OC)-c1c3c(cc4c1[C@@H](C2)N(C)CC4)OCO3,1.7
3,CN1CCc2cc3c(c4c2[C@H]1Cc1cc(O)ccc1-4)OCO3,7.6

# Tested on: not listed separately
# Assay: Cytotoxicity against human LUC1 cells after 3 days by SRB assay
# Assay type: functional
# Settings: LUC1, 72 h, read-out: ED50 (the source's name)
row,SMILES,EC50 [µg/mL]
1,COc1ccc2c(c1)C[C@H]1NCCc3cc4c(c-2c31)OCO4,2.3
2,COc1cc2c(cc1OC)-c1c3c(cc4c1[C@@H](C2)N(C)CC4)OCO3,6.1
3,CN1CCc2cc3c(c4c2[C@H]1Cc1cc(O)ccc1-4)OCO3,6.9

# Tested on: SK-MEL-2
# Assay: Cytotoxicity against human SK-MEL-2 cells after 3 days by SRB assay
# Assay type: functional
# Settings: SK-MEL-2, 72 h, read-out: ED50 (the source's name)
row,SMILES,EC50 [µg/mL]
1,COc1ccc2c(c1)C[C@H]1NCCc3cc4c(c-2c31)OCO4,12.6
2,COc1cc2c(cc1OC)-c1c3c(cc4c1[C@@H](C2)N(C)CC4)OCO3,3.8
3,CN1CCc2cc3c(c4c2[C@H]1Cc1cc(O)ccc1-4)OCO3,> 20

# Tested on: not listed separately
# Assay: Cytotoxicity against human Col1 cells after 3 days by SRB assay
# Assay type: functional
# Settings: Col1, 72 h, read-out: ED50 (the source's name)
row,SMILES,EC50 [µg/mL]
1,COc1ccc2c(c1)C[C@H]1NCCc3cc4c(c-2c31)OCO4,4.1
2,COc1cc2c(cc1OC)-c1c3c(cc4c1[C@@H](C2)N(C)CC4)OCO3,2.1
3,CN1CCc2cc3c(c4c2[C@H]1Cc1cc(O)ccc1-4)OCO3,11.9

# Tested on: not listed separately
# Assay: Cytotoxicity against human KB cells after 3 days by SRB assay
# Assay type: cell-based
# Settings: read-out: ED50
row,SMILES,CC50 at 72 h [µg/mL]
1,COc1ccc2c(c1)C[C@H]1NCCc3cc4c(c-2c31)OCO4,2
2,COc1cc2c(cc1OC)-c1c3c(cc4c1[C@@H](C2)N(C)CC4)OCO3,1.6
3,CN1CCc2cc3c(c4c2[C@H]1Cc1cc(O)ccc1-4)OCO3,4.1

# Tested on: not listed separately
# Assay: Cytotoxicity against vinblastine-resistant human KBV1 cells after 3 days by SRB assay
# Assay type: functional
# Settings: KB-V1, 72 h, read-out: ED50 (the source's name)
row,SMILES,EC50 [µg/mL]
1,COc1ccc2c(c1)C[C@H]1NCCc3cc4c(c-2c31)OCO4,0.9
2,COc1cc2c(cc1OC)-c1c3c(cc4c1[C@@H](C2)N(C)CC4)OCO3,0.9
3,CN1CCc2cc3c(c4c2[C@H]1Cc1cc(O)ccc1-4)OCO3,1.2

# Tested on: P388
# Assay: Cytotoxicity against mouse P388 cells after 3 days by SRB assay
# Assay type: functional
# Settings: P388, 72 h, read-out: ED50 (the source's name)
row,SMILES,EC50 [µg/mL]
1,COc1ccc2c(c1)C[C@H]1NCCc3cc4c(c-2c31)OCO4,2.2
2,COc1cc2c(cc1OC)-c1c3c(cc4c1[C@@H](C2)N(C)CC4)OCO3,0.6
3,CN1CCc2cc3c(c4c2[C@H]1Cc1cc(O)ccc1-4)OCO3,> 5

# Tested on: A-431
# Assay: Cytotoxicity against human A431 cells after 3 days by SRB assay
# Assay type: functional
# Settings: A-431, 72 h, read-out: ED50 (the source's name)
row,SMILES,EC50 [µg/mL]
1,COc1ccc2c(c1)C[C@H]1NCCc3cc4c(c-2c31)OCO4,4.6
2,COc1cc2c(cc1OC)-c1c3c(cc4c1[C@@H](C2)N(C)CC4)OCO3,1.7
3,CN1CCc2cc3c(c4c2[C@H]1Cc1cc(O)ccc1-4)OCO3,6.7

# Tested on: LNCaP
# Assay: Cytotoxicity against human LNCAP cells after 3 days by SRB assay
# Assay type: functional
# Settings: 72 h, read-out: ED50 (the source's name)
row,SMILES,EC50 [µg/mL]
1,COc1ccc2c(c1)C[C@H]1NCCc3cc4c(c-2c31)OCO4,2.4
2,COc1cc2c(cc1OC)-c1c3c(cc4c1[C@@H](C2)N(C)CC4)OCO3,1.9
3,CN1CCc2cc3c(c4c2[C@H]1Cc1cc(O)ccc1-4)OCO3,7.3

# Tested on: ZR-75-1
# Assay: Cytotoxicity against human ZR-75-1 cells after 3 days by SRB assay
# Assay type: functional
# Settings: ZR-75-1, 72 h, read-out: ED50 (the source's name)
row,SMILES,EC50 [µg/mL]
1,COc1ccc2c(c1)C[C@H]1NCCc3cc4c(c-2c31)OCO4,2.4
2,COc1cc2c(cc1OC)-c1c3c(cc4c1[C@@H](C2)N(C)CC4)OCO3,2.8
3,CN1CCc2cc3c(c4c2[C@H]1Cc1cc(O)ccc1-4)OCO3,13.6

# Tested on: not listed separately
# Assay: Cytotoxicity against human U373 cells after 3 days by SRB assay
# Assay type: functional, U-373MG ATCC
# Settings: U373 MG, 72 h, read-out: ED50 (the source's name)
row,SMILES,EC50 [µg/mL]
1,COc1ccc2c(c1)C[C@H]1NCCc3cc4c(c-2c31)OCO4,1.9
2,COc1cc2c(cc1OC)-c1c3c(cc4c1[C@@H](C2)N(C)CC4)OCO3,1.5
3,CN1CCc2cc3c(c4c2[C@H]1Cc1cc(O)ccc1-4)OCO3,4.9

# Tested on: Plasmodium falciparum
# Assay: Antimalarial activity after 24 hrs against chloroquine-sensitive Plasmodium falciparum D6 infected type A+ human erythrocytes by [3H]hypoxanthine uptake
# Assay type: functional
# Settings: read-out: ED50 (the source's name)
row,SMILES,EC50 [µg/mL]
1,COc1ccc2c(c1)C[C@H]1NCCc3cc4c(c-2c31)OCO4,0.44
2,COc1cc2c(cc1OC)-c1c3c(cc4c1[C@@H](C2)N(C)CC4)OCO3,1.26
3,CN1CCc2cc3c(c4c2[C@H]1Cc1cc(O)ccc1-4)OCO3,3.15

# Tested on: Plasmodium falciparum
# Assay: Antimalarial activity after 24 hrs against chloroquine-resistant Plasmodium falciparum W2 infected type A+ human erythrocytes by [3H]hypoxanthine uptake
# Assay type: functional
# Settings: read-out: ED50 (the source's name)
row,SMILES,EC50 [µg/mL]
1,COc1ccc2c(c1)C[C@H]1NCCc3cc4c(c-2c31)OCO4,2.27
2,COc1cc2c(cc1OC)-c1c3c(cc4c1[C@@H](C2)N(C)CC4)OCO3,2.55
3,CN1CCc2cc3c(c4c2[C@H]1Cc1cc(O)ccc1-4)OCO3,1.78

# Tested on: not listed separately
# Assay: Selectivity index, ED50 for human KB cells to ED50 for chloroquine-sensitive Plasmodium falciparum D6
# Assay type: toxicity, cell-based
# Settings: read-out: Ratio ED50
# In short: (§1)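 Selectivity index is the ED50 in KB cells divided by the ED50 against the P. falciparum strain (D-6, chloroquine-sensitive; W-2, chloroquine-resistant). Parasite ED50s are expressed in ng/ml and KB ED50s in µg/ml.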
row,SMILES,selectivity ratio
1,COc1ccc2c(c1)C[C@H]1NCCc3cc4c(c-2c31)OCO4,45
2,COc1cc2c(cc1OC)-c1c3c(cc4c1[C@@H](C2)N(C)CC4)OCO3,4
3,CN1CCc2cc3c(c4c2[C@H]1Cc1cc(O)ccc1-4)OCO3,2

# Tested on: not listed separately
# Assay: Selectivity index, ED50 for human KB cells to ED50 for chloroquine-resistant Plasmodium falciparum W2
# Assay type: toxicity, cell-based
# Settings: read-out: Ratio ED50
# In short: as §1
row,SMILES,selectivity ratio
1,COc1ccc2c(c1)C[C@H]1NCCc3cc4c(c-2c31)OCO4,> 9
2,COc1cc2c(cc1OC)-c1c3c(cc4c1[C@@H](C2)N(C)CC4)OCO3,2
3,CN1CCc2cc3c(c4c2[C@H]1Cc1cc(O)ccc1-4)OCO3,4
